TRPC4 potent: allosteric potentiators of mouse TRPC4 channel; HEK293 TRPC4beta/mu-opioid, DAMGO EC20, Fluo-4 Ca2+ flux; active compounds read high; B-score at 10 µM; 0.42% of 310,000 active; AID 2227;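 active = B-score of calcium response area above 5 SD of library B-scores, with initial fluorescence ratio within 5 SD of library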
TRPC6 inh: blocks the mouse TRPC6 cation channel. HEK293-TRPC6, membrane potential dye, ACh-evoked depolarization; active compounds read low. 1.1% of 310,000 active. B-score at 10 µM. AID 2553;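 active = B-score under library mean minus 3 SD, initial fluorescence not abnormally high, positive integrated signal ratio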;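 note: B-score derived from integrated fluorescence ratio over the kinetic read; more negative B-score means stronger inhibition of depolarization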
TRPC6 activator: activates the mouse TRPC6 cation channel; Q61143; HEK293-TRPC6 membrane potential dye fluorescence; active compounds read high; B-score at 10 µM; 0.13% of 310,000 active;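 active = B-score of the integrated fluorescence ratio above library mean plus 3 SD, and starting fluorescence ratio within library mean plus 5 SD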;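 note: higher score means more depolarization so channel activation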
TRPC4 agonist: TRPC4 (mouse) channel activation. Q9QUQ5. HEK293 TRPC4beta/mu-opioid, Fluo4 calcium fluorescence; active compounds read high. B-score at 10 µM. 0.49% of 310,000 active;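 active = B-score above 5 SD of library B-scores, and initial fluorescence ratio not above library mean plus 5 SD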;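 note: positive B-score marks a calcium rise read as TRPC4 activation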
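Test system: HEK293 cells stably co-expressing mouse TRPC4beta and mu-opioid receptor | Schedule: Fluo4 dye loading 45 min at room temperature, 110 s recording | Measured by: Kinetic Fluo4 calcium fluorescence, 5 s baseline at 1 Hz | Evaluation: B score of integrated ratio | Controls: Buffer (low) and maximal DAMGO (high)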
TRPC4 block: inhibitors of mouse TRPC4 channel; Q9QUQ5; HEK293 TRPC4beta/mu-opioid, DAMGO-evoked Fluo4 calcium flux; active compounds read low; B-score at 10 µM; 0.39% of 300,000 active; AID 2247;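 active = B-score over 3 SD under the library average, no early fluorescence shift, positive overall ratio signal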
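Material: HEK293 cells with stable TRPC4beta plus mu-opioid receptor expression / Probe or stimulus: DAMGO in two steps, submaximal then maximal / Compound: single concentration per test compound / Technique: kinetic Fluo4 fluorescence imaging of calcium influx / Read-out: per-well B score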
Of the large screens only hits and unclear results are named; the others gave an inactive call. The list is not random: actives were taken first. Their share in the collection is about 2.3%.

COc1cccc(CNCc2ccc(OC)c3ccccc23)c1OC	none
CCCc1ccc(OCc2ccc(C(=O)N/N=C/c3cccnc3)o2)cc1	none
CCOC(=O)C1(CCOc2ccccc2)CCN(Cc2nccn2CC)CC1	none
Cc1cccc(Cn2c(SCCN3CCCCC3)nc3c2c(=O)[nH]c(=O)n3C)c1	TRPC6 inh -5.65
COCCN(C(=O)CSc1nc2ccc(Cl)cc2[nH]1)c1c(N)n(Cc2ccccc2)c(=O)[nH]c1=O	TRPC4 block -5
O=[N+]([O-])c1ccc(C(O)CN=Cc2ccc(O)cc2O)cc1 (stereo not drawn)	none
OC(COc1ccc2ccccc2c1Br)Cn1ccnc1 (stereo not drawn)	none
CCN1CCN(S(=O)(=O)c2c(C)cc(C)cc2C)CC1	TRPC4 potent 21
CN1CCN(c2ccc(NC(=O)c3ccc(-c4ccc(Cl)cc4)o3)cc2)CC1	none
O=C(NC1CCCCC1)C(c1ccncc1)N(C(=O)c1ccco1)c1ccc(F)cc1 (stereo not drawn)	none
NCCNc1ccc([N+](=O)[O-])cc1	TRPC4 agonist 62
CCc1ccc(N/C(SC)=C(/C#N)C(N)=O)cc1	none
COC(=O)Cn1cnc2c(nnn2-c2ccc(OC)cc2)c1=O	none
Oc1cccc(C2c3[nH]c4ccccc4c3CCN2Cc2ccoc2)c1 (stereo not drawn)	none
CCOC(=O)c1c(N)sc(C(O)(C(F)(F)F)C(F)(F)F)c1-c1ccccc1	TRPC4 block -7
CC1CCc2sc3ncnc(N4CCOCC4)c3c2C1 (stereo not drawn)	TRPC4 block -6
CCOc1ccccc1CN1CCC(n2nccc2NC(=O)CCc2ccccc2)CC1	TRPC4 block -7
CCN1CCN(c2ncnc3sc(C)c(-c4ccccc4)c23)CC1	TRPC4 agonist 86
NC(=O)c1nsc(C(=O)N(c2ccc(F)cc2)C(C(=O)NCC2CCCO2)c2c[nH]c3ccccc23)c1N (stereo not drawn)	none
COc1ccc(C(=O)Nc2c3c(nn2-c2ccc(Cl)cc2)CS(=O)(=O)C3)cc1	none
CCCCCCCCCCCC(=O)NC(C(=O)O)C(O)c1ccccc1 (stereo not drawn)	TRPC4 block -6
N=c1c(C(=O)NC2CCCC2)cc2c(=O)n3ccccc3nc2n1CC1CCCO1 (stereo not drawn)	none
O=c1c2ccccc2oc2ccc(NCCCn3ccnc3)cc12	none
O=C(Nc1ccc(Cl)c([N+](=O)[O-])c1)c1ccncc1	none
CCOC(=O)c1ccc(NC(=S)N2CCSC2c2ccc(Br)cc2)cc1 (stereo not drawn)	TRPC4 potent 43
CCCCC1C2=C(CC(C)(C)CC2=O)OC2=C1C(=O)CC(C)(C)C2	TRPC4 potent 14
Cc1ccc2[nH]c3c(=O)n(CCc4cnc[nH]4)cnc3c2c1	TRPC4 agonist 211
CC(C)c1[nH]nc2c1C(C1C=CCCC1)C(C#N)=C(N)O2 (stereo not drawn)	TRPC4 potent 21
Cc1ccc(C)c(CSc2nnc(CCN)o2)c1	TRPC4 agonist 81
COc1ccccc1C(=O)NNC(=S)NC(=O)c1cccs1	TRPC4 agonist 137
Cc1cc([N+](=O)[O-])ccc1NCc1ccccc1	TRPC4 block -7
Cn1c(C(C)(O)C(O)c2ccccc2)nc2ccccc21 (stereo not drawn)	none
COc1ccc(Br)cc1CNC(C)c1ccccc1 (stereo not drawn)	TRPC4 block -6
O=C(c1ccc(Br)o1)N1CCc2ccccc21	none
CC(=O)N1CCC(C(=O)NC2CCCc3c2cnn3-c2cc(F)cc(F)c2)CC1 (stereo not drawn)	none
O=[N+]([O-])c1ccc(S(=O)(=O)NCCCc2ccccc2)cc1	TRPC4 potent 57
CC(C)C1CC(CCNCc2ccc3c(c2)OCO3)(c2ccccc2)CCO1 (stereo not drawn)	TRPC4 agonist 122
COc1ccc(NC(=O)CN(C)CCOc2ccc(Cl)cc2)cc1OC	TRPC4 potent 15
Cc1nnc(SCC(=O)N(CC(C)C)c2c(N)n(Cc3ccccc3)c(=O)[nH]c2=O)n1N	none
CCOC(=O)C1(CCOc2ccccc2)CCN(Cc2ccc(C(=O)OC)cc2)CC1	none
c1ccc(CN2CCN(c3nc4ccccc4s3)CC2)cc1	TRPC4 potent 17
O=C(Nc1ccncc1)c1ccc(Cl)c(S(=O)(=O)N2CCc3ccccc32)c1	TRPC4 agonist 95
